According to ChEMBL document CHEMBL3297648, “Diterpenoids from the Chinese liverwort Heteroscyphus tener and their antiproliferative effects” (J Nat Prod, 2014):

Tests used:
DU-145 = experiment: Antiproliferative activity against human DU145 cells assessed as inhibition of cell viability after 24 hrs by MTT assay; assay type: functional, cell-based; settings: DU-145, 24 h
In short: (§1)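 Cells grown to 50–70% confluence (RWPE1 in K-SFM with pituitary extract and EGF; the other lines in RPMI 1640 with 10% FBS), 5% CO2, 37 °C. Treated for 24 h with DMSO vehicle, compounds, or cisplatin as positive control. MTT (5 mg/mL) added for 4 h, formazan dissolved in DMSO, absorbance read at 570 nm. Viability taken relative to untreated cells after blank subtraction, IC50 fitted from % viability, at least three experiments.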

NCI-H1299 = experiment: Antiproliferative activity against human NCI-H1299 cells assessed as inhibition of cell viability after 24 hrs by MTT assay; assay type: functional, cell-based; settings: NCI-H1299, 24 h; in short: as §1
NCI-H446 = experiment: Antiproliferative activity against human NCI-H446 cells assessed as inhibition of cell viability after 24 hrs by MTT assay; assay type: functional, cell-based; settings: NCI-H446, 24 h; in short: as §1
[1] = Antiproliferative activity against HBE cells assessed as inhibition of cell viability after 24 hrs by MTT assay; assay type: cell-based; settings: Homo sapiens; in short: as §1
K562 = experiment: Antiproliferative activity against human K562 cells assessed as inhibition of cell viability after 24 hrs by MTT assay; assay type: functional, cell-based; settings: K562, 24 h; in short: as §1
A549 = experiment: Antiproliferative activity against human A549 cells assessed as inhibition of cell viability after 24 hrs by MTT assay; assay type: functional, cell-based; settings: A549, 24 h; in short: as §1
[2] = Antiproliferative activity against human PC3 cells assessed as inhibition of cell viability after 24 hrs by MTT assay; assay type: functional, cell-based; settings: PC-3, 24 h; in short: as §1
[3] = Antiproliferative activity against human RWPE1 cells assessed as inhibition of cell viability after 24 hrs by MTT assay; assay type: cell-based; settings: RWPE-1, 24 h; in short: as §1
NCI-H292 = experiment: Antiproliferative activity against human NCI-H292 cells assessed as inhibition of cell viability after 24 hrs by MTT assay; assay type: functional, cell-based; settings: NCI-H292, 24 h; in short: as §1

Row | Structure (SMILES) | IC50 (DU-145) | IC50 (NCI-H1299) | IC50 (NCI-H446) | IC50 [1] | IC50 (K562) | IC50 (A549) | IC50 [2] | IC50 [3] | IC50 (NCI-H292)
1 | C=C[C@]1(C)CC[C@H]2[C@]3(C)CCCC(C)(C)[C@H]3[C@@H]3C[C@@]2(O1)C(=O)O3 | 18.9 µM | 21.9 µM | 16.7 µM | 53.2 µM | 34 µM | 21.5 µM | 20 µM | 26.4 µM | 10.7 µM
2 | CC(C)[C@H]1CC[C@]2(C)C[C@]3(O)C(=CC(=O)[C@H]3C)[C@@H](C)CC[C@@H]12 [ANADENSIN] | > 40 µM | 27 µM | > 40 µM | > 40 µM | > 40 µM | > 40 µM | > 40 µM | > 40 µM | 39.9 µM
